Measurements: ChEMBL document CHEMBL1130160 (J Med Chem, 1997)

What was measured:
[1] = test system: Rattus norvegicus; test: Percent decrease in serum cholesterol relative to OVX control at 1.0 mg/kg in rats; format: functional
How it was run: (§1)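 OVX Sprague–Dawley rats (75 days old), 5–6 per group, dosed once daily by oral gavage for 4 consecutive days, starting 14 days after ovariectomy. Vehicle was 20% β-hydroxycyclodextrin at 1 mL/kg, or 1.5% carboxymethylcellulose in some cases. Rats were fasted after the last dose and bled by cardiac puncture next morning.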

[2] = test system: Rattus norvegicus; test: Minimum effective dose at which significant increase in uterine weight/body weight in rat was determined (in vivo); format: functional; conditions: read-out: MED
How it was run: (§2)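 In 75-day OVX Sprague–Dawley rats dosed orally for 4 days, beginning 2 weeks post-ovariectomy with 5–6 rats per group, whole uteri were weighed the morning after fasting. MED is the lowest dose giving a significant (p≤0.05) rise in uterine weight/body weight, expressed as % increase over OVX controls ±SE.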

[3] = test system: Rattus norvegicus; test: Minimum effective dose at which significant increase in uterine eosinophil peroxidase (EPO) activity in rat was determined (in vivo); format: functional; conditions: read-out: MED
[4] = test system: Rattus norvegicus; test: Minimum effective dose at which significant increase in uterine weight/body weight in rat was determined (in vivo); expressed as % increase relative to ovariectomized (OVX) controls; format: functional; how it was run: as §2
[5] = molecular target: Estrogen receptor (Homo sapiens, UniProt Q92731+P03372); conditions: mcf7
[6] = test system: Rattus norvegicus; test: Dose required to reduce serum cholesterol by 50% relative to OVX controls was determined (in vivo); format: functional; how it was run: as §1
[7] = test system: Rattus norvegicus; test: Percent decrease in serum cholesterol relative to OVX control at 10 mg/kg in rat was determined (in vivo); format: functional; how it was run: as §1
[8] = test system: Rattus norvegicus; test: Percent decrease in serum cholesterol relative to OVX control at 0.1 mg/kg in rats; format: functional; how it was run: as §1
[9] = test system: Rattus norvegicus; test: Percent decrease in serum cholesterol relative to OVX control at 0.1 mg/kg in rat was determined (in vivo); format: functional; how it was run: as §1
[10] = test system: Rattus norvegicus; test: Eosinophil peroxidase activity expressed as Vmax was determined in rat (in vivo) Eosinophil peroxidase activity expressed as Vmax was determined in rat (in vivo); format: functional; design: unit not given here
[11] = test system: Rattus norvegicus; test: Percent decrease in serum cholesterol relative to OVX control at 1 mg/kg in rat; format: functional; how it was run: as §1

NC(=O)c1ccc2c(C(=O)c3ccc(OCCN4CCCCC4)cc3)c(-c3ccc(O)cc3)sc2c1
Decrease [1]: -14.9%
minimal effective dose [2]: 10 mg/kg
minimal effective dose [3]: > 10 mg/kg
Increase [4]: 30.7%
IC50 [5]: 1000 nM

CC(C)c1sc2cc(O)ccc2c1C(=O)c1ccc(OCCN2CCCCC2)cc1
Decrease [1]: 30.5%
minimal effective dose [2]: > 10 mg/kg
minimal effective dose [3]: > 10 mg/kg
ED50 [6]: > 10 mg/kg
Decrease [7]: 35%
Decrease [8]: 12.4%

O=C(c1ccc(OCCN2CCCCC2)cc1)c1c(C2CCCCC2)sc2cc(O)ccc12
Decrease [1]: 52.9%
minimal effective dose [2]: 1 mg/kg
minimal effective dose [3]: > 10 mg/kg
ED50 [6]: 2.1 mg/kg
Increase [4]: 30.2%
Decrease [7]: 61.7%
Decrease [8]: -0.1%

COC(=O)c1ccc(-c2sc3cc(O)ccc3c2C(=O)c2ccc(OCCN3CCCCC3)cc2)cc1
minimal effective dose [2]: 1 mg/kg
minimal effective dose [3]: 10 mg/kg
Decrease [9]: 23.8%
ED50 [6]: 3.8 mg/kg
Eosinophil peroxidase activity (Vmax) [10]: 13.2
Increase [4]: 37.2%
Decrease [7]: 56.1%
Decrease [11]: 42.1%

O=C(c1ccc(OCCN2CCCCC2)cc1)c1c(-c2ccsc2)sc2cc(O)ccc12
minimal effective dose [2]: 10 mg/kg
minimal effective dose [3]: > 10 mg/kg
ED50 [6]: > 10 mg/kg
Decrease [7]: 31.8%
Decrease [8]: 0.6%
IC50 [5]: 10 nM

O=C(c1ccc(OCCN2CCCCC2)cc1)c1c(-c2cccc3ccccc23)sc2cc(O)ccc12
Decrease [1]: 53.9%
minimal effective dose [2]: > 10 mg/kg
minimal effective dose [3]: > 10 mg/kg
ED50 [6]: 0.5 mg/kg
Decrease [7]: 67.8%
Decrease [8]: 40.1%
IC50 [5]: 0.8 nM

Cc1ccc(-c2sc3cc(O)ccc3c2C(=O)c2ccc(OCCN3CCCCC3)cc2)cc1.Cl
minimal effective dose [2]: 1 mg/kg
minimal effective dose [3]: > 10 mg/kg
Decrease [9]: 12.2%
ED50 [6]: 2.9 mg/kg
Increase [4]: 34.6%
Decrease [7]: 69.1%
Decrease [11]: 26.5%
IC50 [5]: 50 nM

Cl.O=C(c1ccc(OCCN2CCCCC2)cc1)c1c(-c2ccccc2)sc2ccccc12
minimal effective dose [2]: 0.1 mg/kg
minimal effective dose [3]: > 10 mg/kg
Decrease [9]: 59.4%
ED50 [6]: < 0.1 mg/kg
Increase [4]: 59.2%
Decrease [7]: 45.6%
Decrease [11]: 72.6%
IC50 [5]: 300 nM

Cc1sc2cc(O)ccc2c1C(=O)c1ccc(OCCN2CCCCC2)cc1
Decrease [1]: 53.8%
minimal effective dose [2]: > 10 mg/kg
minimal effective dose [3]: > 10 mg/kg
ED50 [6]: 1.8 mg/kg
Decrease [7]: 62.9%
Decrease [8]: 8.3%

Cl.O=C(c1ccc(OCCN2CCCCC2)cc1)c1c(-c2ccc(Cl)cc2)sc2cc(O)ccc12
minimal effective dose [2]: 0.1 mg/kg
minimal effective dose [3]: > 10 mg/kg
Decrease [9]: 32.3%
ED50 [6]: 0.3 mg/kg
Increase [4]: 56.5%
Decrease [7]: 65%
Decrease [11]: 69.9%
IC50 [5]: 1 nM

O=C(c1ccc(OCCN2CCCCC2)cc1)c1c(-c2cc[n+]([O-])cc2)sc2cc(O)ccc12
Decrease [1]: 1.8%
minimal effective dose [2]: > 10 mg/kg
minimal effective dose [3]: > 10 mg/kg
ED50 [6]: > 10 mg/kg
Decrease [7]: 42.6%
Decrease [8]: -16.6%
IC50 [5]: 100 nM

Cl.O=C(c1ccc(OCCN2CCCCC2)cc1)c1c(-c2ccccc2)sc2cc(O)ccc12
minimal effective dose [2]: 0.1 mg/kg
minimal effective dose [3]: > 10 mg/kg
Decrease [9]: 55.6%
ED50 [6]: < 0.1 mg/kg
Increase [4]: 38.7%
Decrease [7]: 66%
Decrease [11]: 53.4%
IC50 [5]: 2.5 nM

O=C(c1ccc(OCCN2CCCCC2)cc1)c1c(-c2cccs2)sc2cc(O)ccc12
Decrease [1]: -0.9%
minimal effective dose [2]: 1 mg/kg
minimal effective dose [3]: > 10 mg/kg
ED50 [6]: 11 mg/kg
IC50 [5]: 20 nM

Cc1cc(-c2sc3cc(O)ccc3c2C(=O)c2ccc(OCCN3CCCCC3)cc2)cc(C)c1O
minimal effective dose [2]: 1 mg/kg
minimal effective dose [3]: 1 mg/kg
Decrease [9]: 23.1%
ED50 [6]: 1.8 mg/kg
Eosinophil peroxidase activity (Vmax) [10]: 40.8
Increase [4]: 33.8%
Decrease [7]: 69.1%
Decrease [11]: 40.2%
IC50 [5]: 100 nM

C=Cc1ccc(-c2sc3cc(O)ccc3c2C(=O)c2ccc(OCCN3CCCCC3)cc2)cc1
minimal effective dose [2]: 0.1 mg/kg
minimal effective dose [3]: 1 mg/kg
Decrease [9]: -7%
ED50 [6]: 10 mg/kg
Eosinophil peroxidase activity (Vmax) [10]: 48
Increase [4]: 26.9%
Decrease [7]: 49.7%
Decrease [11]: 41.5%

O=C(c1ccc(OCCN2CCCCC2)cc1)c1c(-c2ccncc2)sc2cc(O)ccc12
Decrease [1]: 24%
minimal effective dose [2]: 1 mg/kg
minimal effective dose [3]: > 10 mg/kg
ED50 [6]: 14.6 mg/kg
Increase [4]: 33.3%
Decrease [7]: 47.6%
Decrease [8]: 7.2%
IC50 [5]: 100 nM

CCCCc1ccc(-c2sc3cc(O)ccc3c2C(=O)c2ccc(OCCN3CCCCC3)cc2)cc1
minimal effective dose [2]: > 10 mg/kg
minimal effective dose [3]: 10 mg/kg
Decrease [9]: 21.3%
ED50 [6]: 2.3 mg/kg
Eosinophil peroxidase activity (Vmax) [10]: 20.8
Decrease [7]: 72%
Decrease [11]: 14.5%
IC50 [5]: 10 nM

Cl.O=C(c1ccc(OCCN2CCCCC2)cc1)c1c(-c2ccc(O)cc2)sc2cc(Cl)ccc12
minimal effective dose [2]: 10 mg/kg
minimal effective dose [3]: > 10 mg/kg
Decrease [9]: -5.1%
ED50 [6]: > 10 mg/kg
Increase [4]: 49.6%
Decrease [7]: 37.6%
Decrease [11]: -6.8%
IC50 [5]: 1000 nM

CCc1sc2cc(O)ccc2c1C(=O)c1ccc(OCCN2CCCCC2)cc1
Decrease [1]: 26.5%
minimal effective dose [2]: 10 mg/kg
minimal effective dose [3]: > 10 mg/kg
Increase [4]: 55.03%
Decrease [7]: 31.1%
Decrease [8]: 4.4%

CSc1ccc(-c2sc3cc(O)ccc3c2C(=O)c2ccc(OCCN3CCCCC3)cc2)cc1
minimal effective dose [2]: 1 mg/kg
minimal effective dose [3]: 1 mg/kg
Decrease [9]: 27.7%
ED50 [6]: 0.9 mg/kg
Eosinophil peroxidase activity (Vmax) [10]: 37.5
Increase [4]: 50.2%
Decrease [7]: 75.3%
Decrease [11]: 51.5%

O=C(c1ccc(OCCN2CCCCC2)cc1)c1c(-c2ccc(-c3ccccc3)cc2)sc2cc(O)ccc12
minimal effective dose [2]: 0.1 mg/kg
minimal effective dose [3]: 1 mg/kg
Decrease [9]: 12.9%
ED50 [6]: 2.4 mg/kg
Eosinophil peroxidase activity (Vmax) [10]: 25.4
Increase [4]: 50.3%
Decrease [7]: 68.5%
Decrease [11]: 37%
IC50 [5]: 100 nM

O=C(c1ccc(OCCN2CCCCC2)cc1)c1c(C2CCCC2)sc2cc(O)ccc12
Decrease [1]: 55.6%
minimal effective dose [2]: > 10 mg/kg
minimal effective dose [3]: > 10 mg/kg
ED50 [6]: 1.2 mg/kg
Decrease [7]: 69.6%
Decrease [8]: 18.4%
